# ChEMBL document CHEMBL4689842, “EUbOPEN Chemogenomics Library wave 1” (2021)
# Test system: U2OS
# Assay: Multiplex assay against U2OS
# Assay type: toxicity, cell-based
# Conditions: human
# Procedure, shortened: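 On a CQ1 microscope at 37°C and 5% CO2, live cells were imaged after compound addition. They had been stained at seeding with Hoechst33342, BioTracker Green Microtubule Cytoskeleton Dye, MitoTracker Red and Annexin V Alexa Fluor 680. CellPathfinder machine-learning gating assigned cells to Hoechst high-intensity objects or normal cells, normal cells to healthy, pyknosed or fragmented nuclei, and pyknosed cells to mitotic or apoptotic. Tubulin, mitochondrial-mass and membrane-permeability phenotypes are per cents of healthy-nucleus cells.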
# [1] = 12 h, 1 µM, compound concentration 1 uM, replicate 1
# [2] = 12 h, 1 µM, compound concentration 1 uM, replicate 2
# [3] = 12 h, 10 µM, compound concentration 10 uM, replicate 1
# [4] = 12 h, 10 µM, compound concentration 10 uM, replicate 2
# [5] = 24 h, 1 µM, compound concentration 1 uM, replicate 1
# [6] = 24 h, 1 µM, compound concentration 1 uM, replicate 2
# [7] = 24 h, 10 µM, compound concentration 10 uM, replicate 1
# [8] = 24 h, 10 µM, compound concentration 10 uM, replicate 2
# [9] = 48 h, 1 µM, compound concentration 1 uM, replicate 1
# [10] = 48 h, 1 µM, compound concentration 1 uM, replicate 2
# [11] = 48 h, 10 µM, compound concentration 10 uM, replicate 1
# [12] = 48 h, 10 µM, compound concentration 10 uM, replicate 2
structure (smiles),measurement,setting,value
CC(C)(O)CNc1ncc(-c2ccnc(Nc3ccnc(Cl)c3)n2)c(CC2CC2)n1,Population Apoptotic (%),[1],44%
same,Population Fragmented Nuclei (%),[1],9%
same,Population Healthy Nuclei (%),[1],71%
same,Population Hoechst High Intensity Objects (%),[1],3%
same,Population Membrane Permeable-Phenotype (%),[1],8%
same,Population Mitochondria Different-Phenotype (%),[1],24%
same,Population Mitotic Cells (%),[1],55%
same,Population Normal (%),[1],96%
same,Population Pyknosed Nuclei (%),[1],18%
same,Population Tubulin-Different-Phenotype (%),[1],19%
same,Total Cell Count,[1],182
same,Population Apoptotic (%),[2],9%
same,Population Healthy Nuclei (%),[2],78%
same,Population Hoechst High Intensity Objects (%),[2],5%
same,Population Membrane Permeable-Phenotype (%),[2],5%
same,Population Mitochondria Different-Phenotype (%),[2],17%
same,Population Mitotic Cells (%),[2],90%
same,Population Normal (%),[2],94%
same,Population Pyknosed Nuclei (%),[2],12%
same,Population Tubulin-Different-Phenotype (%),[2],14%
same,Total Cell Count,[2],97
same,Population Apoptotic (%),[3],50%
same,Population Fragmented Nuclei (%),[3],18%
same,Population Healthy Nuclei (%),[3],42%
same,Population Hoechst High Intensity Objects (%),[3],14%
same,Population Membrane Permeable-Phenotype (%),[3],24%
same,Population Mitochondria Different-Phenotype (%),[3],90%
same,Population Mitotic Cells (%),[3],50%
same,Population Normal (%),[3],85%
same,Population Pyknosed Nuclei (%),[3],38%
same,Population Tubulin-Different-Phenotype (%),[3],100%
same,Total Cell Count,[3],202
same,Population Apoptotic (%),[4],15%
same,Population Fragmented Nuclei (%),[4],10%
same,Population Healthy Nuclei (%),[4],64%
same,Population Hoechst High Intensity Objects (%),[4],7%
same,Population Membrane Permeable-Phenotype (%),[4],28%
same,Population Mitochondria Different-Phenotype (%),[4],96%
same,Population Mitotic Cells (%),[4],84%
same,Population Normal (%),[4],92%
same,Population Pyknosed Nuclei (%),[4],26%
same,Total Cell Count,[4],93
same,Population Apoptotic (%),[5],35%
same,Population Fragmented Nuclei (%),[5],6%
same,Population Healthy Nuclei (%),[5],75%
same,Population Hoechst High Intensity Objects (%),[5],3%
same,Population Membrane Permeable-Phenotype (%),[5],5%
same,Population Mitochondria Different-Phenotype (%),[5],22%
same,Population Mitotic Cells (%),[5],64%
same,Population Normal (%),[5],96%
same,Population Pyknosed Nuclei (%),[5],18%
same,Population Tubulin-Different-Phenotype (%),[5],10%
same,Total Cell Count,[5],196
same,Population Apoptotic (%),[6],20%
same,Population Fragmented Nuclei (%),[6],11%
same,Population Healthy Nuclei (%),[6],74%
same,Population Hoechst High Intensity Objects (%),[6],4%
same,Population Membrane Permeable-Phenotype (%),[6],10%
same,Population Mitochondria Different-Phenotype (%),[6],20%
same,Population Mitotic Cells (%),[6],80%
same,Population Normal (%),[6],95%
same,Population Pyknosed Nuclei (%),[6],15%
same,Population Tubulin-Different-Phenotype (%),[6],16%
same,Total Cell Count,[6],136
same,Population Apoptotic (%),[7],52%
same,Population Fragmented Nuclei (%),[7],26%
same,Population Healthy Nuclei (%),[7],22%
same,Population Hoechst High Intensity Objects (%),[7],12%
same,Population Membrane Permeable-Phenotype (%),[7],47%
same,Population Mitochondria Different-Phenotype (%),[7],100%
same,Population Mitotic Cells (%),[7],47%
same,Population Normal (%),[7],87%
same,Population Pyknosed Nuclei (%),[7],51%
same,Population Tubulin-Different-Phenotype (%),[7],100%
same,Total Cell Count,[7],240
same,Population Apoptotic (%),[8],47%
same,Population Fragmented Nuclei (%),[8],14%
same,Population Healthy Nuclei (%),[8],40%
same,Population Hoechst High Intensity Objects (%),[8],14%
same,Population Mitochondria Different-Phenotype (%),[8],89%
same,Population Mitotic Cells (%),[8],52%
same,Population Normal (%),[8],85%
same,Population Pyknosed Nuclei (%),[8],44%
same,Total Cell Count,[8],105
same,Population Apoptotic (%),[9],45%
same,Population Fragmented Nuclei (%),[9],6%
same,Population Hoechst High Intensity Objects (%),[9],2%
same,Population Membrane Permeable-Phenotype (%),[9],9%
same,Population Mitochondria Different-Phenotype (%),[9],10%
same,Population Mitotic Cells (%),[9],54%
same,Population Normal (%),[9],97%
same,Population Pyknosed Nuclei (%),[9],17%
same,Population Tubulin-Different-Phenotype (%),[9],7%
same,Total Cell Count,[9],130
same,Population Apoptotic (%),[10],50%
same,Population Fragmented Nuclei (%),[10],13%
same,Population Healthy Nuclei (%),[10],76%
same,Population Hoechst High Intensity Objects (%),[10],3%
same,Population Membrane Permeable-Phenotype (%),[10],17%
same,Population Mitochondria Different-Phenotype (%),[10],24%
same,Population Mitotic Cells (%),[10],50%
same,Population Normal (%),[10],96%
same,Population Pyknosed Nuclei (%),[10],10%
same,Population Tubulin-Different-Phenotype (%),[10],22%
same,Total Cell Count,[10],90
same,Population Apoptotic (%),[11],82%
same,Population Fragmented Nuclei (%),[11],35%
same,Population Healthy Nuclei (%),[11],12%
same,Population Hoechst High Intensity Objects (%),[11],15%
same,Population Membrane Permeable-Phenotype (%),[11],50%
same,Population Mitochondria Different-Phenotype (%),[11],90%
same,Population Mitotic Cells (%),[11],17%
same,Population Normal (%),[11],84%
same,Population Pyknosed Nuclei (%),[11],51%
same,Population Tubulin-Different-Phenotype (%),[11],100%
same,Total Cell Count,[11],308
same,Population Apoptotic (%),[12],61%
same,Population Fragmented Nuclei (%),[12],19%
same,Population Healthy Nuclei (%),[12],23%
same,Population Hoechst High Intensity Objects (%),[12],17%
same,Population Membrane Permeable-Phenotype (%),[12],100%
same,Population Mitochondria Different-Phenotype (%),[12],100%
same,Population Mitotic Cells (%),[12],38%
same,Population Normal (%),[12],82%
same,Population Pyknosed Nuclei (%),[12],56%
same,Total Cell Count,[12],141
